In ChEMBL document CHEMBL4004831, “Naphthalene diimide-polyamine hybrids as antiproliferative agents: Focus on the architecture of the polyamine chains” (Eur J Med Chem, 2017):
Each block holds one molecule with its values, some of them ahead of it.

Assays:
MDA-MB-435 = assay: Growth inhibition of human MDA-MB-435 cells incubated for 48 hrs by sulforhodamine B assay; format: functional; conditions: MDA-MB-435, 48 h
SNB-75 = assay: Growth inhibition of human SNB75 cells incubated for 48 hrs by sulforhodamine B assay; format: functional; conditions: SNB-75, 48 h
SK-OV-3 = assay: Growth inhibition of human SKOV3 cells incubated for 48 hrs by sulforhodamine B assay; format: functional; conditions: SK-OV-3, 48 h
A549 = assay: Growth inhibition of human A549/ATCC cells incubated for 48 hrs by sulforhodamine B assay; format: functional; conditions: A549, 48 h
SF-268 = assay: Growth inhibition of human SF268 cells incubated for 48 hrs by sulforhodamine B assay; format: functional; conditions: SF-268, 48 h
COLO 205 = assay: Growth inhibition of human COLO205 cells incubated for 48 hrs by sulforhodamine B assay; format: functional; conditions: COLO 205, 48 h
KM12 = assay: Growth inhibition of human KM12 cells incubated for 48 hrs by sulforhodamine B assay; format: functional; conditions: KM12, 48 h
Malme-3M = assay: Growth inhibition of human MALME-3M cells incubated for 48 hrs by sulforhodamine B assay; format: functional
T47D = assay: Growth inhibition of human T47D cells incubated for 48 hrs by sulforhodamine B assay; format: functional
NCI-H23 = assay: Growth inhibition of human NCI-H23 cells incubated for 48 hrs by sulforhodamine B assay; format: functional; conditions: NCI-H23, 48 h
[1] = Stabilization of 5'Dabcyl/3'FAM labeled duplex DNA (unknown origin) assessed as increase in melting temperature at 2.5 uM pretreated for 5 mins at 30 degreeC followed by 5 mins incubation at 95 degreeC by fluorescence assay
Summary of the method: (§1)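 FRET melting in LiP buffer (10 mM LiOH, 50 mM KCl, pH 7.0 with H3PO4), ex 488 nm, em 520 nm. Samples were held 5 min at 30 °C, heated at 1 °C/min to 95 °C, held 5 min, then re-annealed. Tm came from first derivatives; ΔTm = shift with ligand at 2.5; at least three runs.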

OVCAR-5 = assay: Growth inhibition of human OVCAR5 cells incubated for 48 hrs by sulforhodamine B assay; format: functional; conditions: OVCAR-5, 48 h
MCF7 = assay: Growth inhibition of human MCF7 cells incubated for 48 hrs by sulforhodamine B assay; format: functional; conditions: MCF7, 48 h
CAKI-1 = assay: Growth inhibition of human Caki1 cells incubated for 48 hrs by sulforhodamine B assay; format: functional; conditions: CAKI-1, 48 h
IGROV-1 = assay: Growth inhibition of human IGROV1 cells incubated for 48 hrs by sulforhodamine B assay; format: functional; conditions: IGROV-1, 48 h
786-0 = assay: Growth inhibition of human 786-0 cells incubated for 48 hrs by sulforhodamine B assay; format: functional; conditions: 786-0, 48 h
RPMI-8226 = assay: Growth inhibition of human RPMI8226 cells incubated for 48 hrs by sulforhodamine B assay; format: functional; conditions: RPMI-8226, 48 h
MOLT-4 = assay: Growth inhibition of human MOLT4 cells incubated for 48 hrs by sulforhodamine B assay; format: functional; conditions: MOLT-4, 48 h
CCRF-CEM = assay: Growth inhibition of human CCRF-CEM cells incubated for 48 hrs by sulforhodamine B assay; format: functional
MDA-MB-468 = assay: Growth inhibition of human MDA-MB-468 cells incubated for 48 hrs by sulforhodamine B assay; format: functional; conditions: MDA-MB-468, 48 h
SF-539 = assay: Growth inhibition of human SF539 cells incubated for 48 hrs by sulforhodamine B assay; format: functional; conditions: SF-539, 48 h
OVCAR-8 = assay: Growth inhibition of human OVCAR8 cells incubated for 48 hrs by sulforhodamine B assay; format: functional; conditions: OVCAR-8, 48 h
OVCAR-4 = assay: Growth inhibition of human OVCAR4 cells incubated for 48 hrs by sulforhodamine B assay; format: functional; conditions: OVCAR-4, 48 h
K562 = assay: Growth inhibition of human K562 cells incubated for 48 hrs by sulforhodamine B assay; format: functional; conditions: K562, 48 h
NCI-H522 = assay: Growth inhibition of human NCI-H522 cells incubated for 48 hrs by sulforhodamine B assay; format: functional; conditions: NCI-H522, 48 h
PC-3 = assay: Growth inhibition of human PC3 cells incubated for 48 hrs by sulforhodamine B assay; format: functional; conditions: PC-3, 48 h
SK-MEL-2 = assay: Growth inhibition of human SK-MEL-2 cells incubated for 48 hrs by sulforhodamine B assay; format: functional; conditions: SK-MEL-2, 48 h
BT-549 = assay: Growth inhibition of human BT549 cells incubated for 48 hrs by sulforhodamine B assay; format: functional; conditions: BT-549, 48 h
HCT-15 = assay: Growth inhibition of human HCT15 cells incubated for 48 hrs by sulforhodamine B assay; format: functional; conditions: HCT-15, 48 h
SK-MEL-28 = assay: Growth inhibition of human SK-MEL-28 cells incubated for 48 hrs by sulforhodamine B assay; format: functional; conditions: SK-MEL-28, 48 h
HCT-116 = assay: Growth inhibition of human HCT116 cells incubated for 48 hrs by sulforhodamine B assay; format: functional; conditions: HCT-116, 48 h
SN12C = assay: Growth inhibition of human SN12C cells incubated for 48 hrs by sulforhodamine B assay; format: functional
U-251 = assay: Growth inhibition of human U251 cells incubated for 48 hrs by sulforhodamine B assay; format: functional; conditions: U-251, 48 h
NCI-H460 = assay: Growth inhibition of human NCI-H460 cells incubated for 48 hrs by sulforhodamine B assay; format: functional; conditions: NCI-H460, 48 h
Hs-578T = assay: Growth inhibition of human Hs 578T cells incubated for 48 hrs by sulforhodamine B assay; format: functional
LOX IMVI = assay: Growth inhibition of human LOXIMVI cells incubated for 48 hrs by sulforhodamine B assay; format: functional
Homo sapiens = species on record: Homo sapiens; assay: Stabilization of 5'Dabcyl/3'FAM labeled human telomeric sequence G-quadruplex DNA assessed as increase in melting temperature at 2.5 uM pretreated for 5 mins at 30 degreeC followed by 5 mins incubation at 95 degreeC by fluorescence assay; summary of the method: as §1
NCI-H226 = assay: Growth inhibition of human NCI-H226 cells incubated for 48 hrs by sulforhodamine B assay; format: functional; conditions: NCI-H226, 48 h
M14 = assay: Growth inhibition of human M14 cells incubated for 48 hrs by sulforhodamine B assay; format: functional; conditions: M14, 48 h
A498 = assay: Growth inhibition of human A498 cells incubated for 48 hrs by sulforhodamine B assay; format: functional; conditions: A498, 48 h
SF-295 = assay: Growth inhibition of human SF295 cells incubated for 48 hrs by sulforhodamine B assay; format: functional; conditions: SF-295, 48 h
HL-60 = assay: Growth inhibition of human HL60 cells incubated for 48 hrs by sulforhodamine B assay; format: functional; conditions: HL-60, 48 h
SK-MEL-5 = assay: Growth inhibition of human SK-MEL-5 cells incubated for 48 hrs by sulforhodamine B assay; format: functional; conditions: SK-MEL-5, 48 h
DU-145 = assay: Growth inhibition of human DU145 cells incubated for 48 hrs by sulforhodamine B assay; format: functional; conditions: DU-145, 48 h

GI50 (MDA-MB-435): 196 nM
GI50 (SK-OV-3): 2670 nM
GI50 (A549): 1760 nM
GI50 (COLO 205): 570 nM
GI50 (T47D): 1170 nM
GI50 (NCI-H23): 1340 nM
ΔTm [1]: 6.7 °C
GI50 (OVCAR-5): 1950 nM
GI50 (MCF7): 302 nM
GI50 (786-0): 1940 nM
GI50 (RPMI-8226): 1110 nM
GI50 (MOLT-4): 433 nM
GI50 (CCRF-CEM): 433 nM
GI50 (MDA-MB-468): 406 nM
GI50 (OVCAR-8): 421 nM
GI50 (OVCAR-4): 257 nM
GI50 (K562): 1090 nM
GI50 (NCI-H522): 1570 nM
GI50 (PC-3): 1660 nM
GI50 (SK-MEL-2): 1440 nM
GI50 (BT-549): 1660 nM
GI50 (HCT-15): 1410 nM
GI50 (SK-MEL-28): 1730 nM
GI50 (HCT-116): 394 nM
GI50 (U-251): 1590 nM
GI50 (NCI-H460): 524 nM
ΔTm (Homo sapiens): 1.4 °C
GI50 (NCI-H226): 1780 nM
GI50 (HL-60): 1560 nM
GI50 (SK-MEL-5): 246 nM
GI50 (DU-145): 1380 nM
SMILES: COc1ccccc1CNCCCN1C(=O)c2ccc3c4c(ccc(c24)C1=O)C(=O)N(CCCN)C3=O
GI50 (SNB-75): 1580 nM
GI50 (SF-268): 1230 nM
GI50 (KM12): 1620 nM
GI50 (Malme-3M): 366 nM
GI50 (CAKI-1): 1760 nM
GI50 (IGROV-1): 1000 nM
GI50 (SF-539): 1300 nM
GI50 (SN12C): 1170 nM
GI50 (Hs-578T): 1740 nM
GI50 (LOX IMVI): 526 nM
GI50 (M14): 1060 nM
GI50 (A498): 1540 nM
GI50 (SF-295): 1430 nM

GI50 (MDA-MB-435): 2070 nM
GI50 (SK-OV-3): 4040 nM
GI50 (A549): 3010 nM
GI50 (T47D): 1510 nM
GI50 (NCI-H23): 1720 nM
ΔTm [1]: 10.4 °C
GI50 (OVCAR-5): 5240 nM
GI50 (MCF7): 422 nM
GI50 (RPMI-8226): 10900 nM
GI50 (MOLT-4): 173 nM
GI50 (CCRF-CEM): 317 nM
GI50 (MDA-MB-468): 456 nM
GI50 (OVCAR-8): 2080 nM
GI50 (OVCAR-4): 466 nM
GI50 (K562): 324 nM
GI50 (NCI-H522): 1220 nM
GI50 (PC-3): 5910 nM
GI50 (SK-MEL-2): 2670 nM
GI50 (BT-549): 2580 nM
GI50 (HCT-15): 12200 nM
GI50 (SK-MEL-28): 3030 nM
GI50 (HCT-116): 717 nM
GI50 (U-251): 1170 nM
GI50 (NCI-H460): 2080 nM
ΔTm (Homo sapiens): 22 °C
GI50 (NCI-H226): 2990 nM
GI50 (HL-60): 254 nM
GI50 (SK-MEL-5): 1570 nM
GI50 (DU-145): 3650 nM
SMILES: COc1ccccc1CNCCCN1C(=O)c2ccc3c4c(ccc(c24)C1=O)C(=O)N(CCCNCCNCCCN)C3=O
GI50 (SNB-75): 3070 nM
GI50 (SF-268): 2100 nM
GI50 (KM12): 3250 nM
GI50 (Malme-3M): 1610 nM
GI50 (CAKI-1): 21700 nM
GI50 (IGROV-1): 3690 nM
GI50 (SF-539): 2880 nM
GI50 (SN12C): 2090 nM
GI50 (Hs-578T): 5510 nM
GI50 (LOX IMVI): 2100 nM
GI50 (M14): 2070 nM
GI50 (A498): 5010 nM
GI50 (SF-295): 2770 nM
